Assay results reported in ChEMBL document CHEMBL4406821, “Novel dual inhibitors targeting CDK4 and VEGFR2 synergistically suppressed cancer progression and angiogenesis” (Eur J Med Chem, 2019).
Activity calls are given as the source filed them. The calls are words filed in the database; no cut-off is given here.

Experiments:
[1] = test system: MDA-MB-231; assay: Inhibition of colony formation in human MDA-MB-231 cells at 40 nM incubated for 5 days by crystal violet staining based light microscopy; format: functional, cell-based
Procedure, shortened: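 4 × 10^3 cells per well were cultured with graded concentrations for 5 days. Cells were then fixed with 20% methanol, stained with 0.5% crystal violet and photographed by light microscopy.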

[2] = test system: HUVEC; assay: Antiproliferative activity against HUVEC cells assessed as reduction in cell viability at 40 nM measured upto 72 hrs by CCK8 assay; format: functional, cell-based; details: Homo sapiens
Procedure, shortened: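 HUVECs, 3×10³ cells/well, kept in 1640 medium with 10% FBS at 37°C and 5% CO₂. Cells were treated at 20 or 40 nM or vehicle, and viability was read by CCK-8 (absorbance 450 nm) at 0, 12, 24, 36, 48, 60 and 72 h. Five replicates per sample.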

[3] = biological target: ALK tyrosine kinase receptor (Homo sapiens) (UniProt Q9UM73); assay: Inhibition of recombinant human ALK (1058 to end residues) at 1 uM using KKKSPGEYVNIEF as substrate incubated for 40 mins in presence of [gamma-33P]-ATP by scintillation counting method relative to control
Sequence of ALK tyrosine kinase receptor (Homo sapiens) (Q9UM73 19-1620 limits assumed): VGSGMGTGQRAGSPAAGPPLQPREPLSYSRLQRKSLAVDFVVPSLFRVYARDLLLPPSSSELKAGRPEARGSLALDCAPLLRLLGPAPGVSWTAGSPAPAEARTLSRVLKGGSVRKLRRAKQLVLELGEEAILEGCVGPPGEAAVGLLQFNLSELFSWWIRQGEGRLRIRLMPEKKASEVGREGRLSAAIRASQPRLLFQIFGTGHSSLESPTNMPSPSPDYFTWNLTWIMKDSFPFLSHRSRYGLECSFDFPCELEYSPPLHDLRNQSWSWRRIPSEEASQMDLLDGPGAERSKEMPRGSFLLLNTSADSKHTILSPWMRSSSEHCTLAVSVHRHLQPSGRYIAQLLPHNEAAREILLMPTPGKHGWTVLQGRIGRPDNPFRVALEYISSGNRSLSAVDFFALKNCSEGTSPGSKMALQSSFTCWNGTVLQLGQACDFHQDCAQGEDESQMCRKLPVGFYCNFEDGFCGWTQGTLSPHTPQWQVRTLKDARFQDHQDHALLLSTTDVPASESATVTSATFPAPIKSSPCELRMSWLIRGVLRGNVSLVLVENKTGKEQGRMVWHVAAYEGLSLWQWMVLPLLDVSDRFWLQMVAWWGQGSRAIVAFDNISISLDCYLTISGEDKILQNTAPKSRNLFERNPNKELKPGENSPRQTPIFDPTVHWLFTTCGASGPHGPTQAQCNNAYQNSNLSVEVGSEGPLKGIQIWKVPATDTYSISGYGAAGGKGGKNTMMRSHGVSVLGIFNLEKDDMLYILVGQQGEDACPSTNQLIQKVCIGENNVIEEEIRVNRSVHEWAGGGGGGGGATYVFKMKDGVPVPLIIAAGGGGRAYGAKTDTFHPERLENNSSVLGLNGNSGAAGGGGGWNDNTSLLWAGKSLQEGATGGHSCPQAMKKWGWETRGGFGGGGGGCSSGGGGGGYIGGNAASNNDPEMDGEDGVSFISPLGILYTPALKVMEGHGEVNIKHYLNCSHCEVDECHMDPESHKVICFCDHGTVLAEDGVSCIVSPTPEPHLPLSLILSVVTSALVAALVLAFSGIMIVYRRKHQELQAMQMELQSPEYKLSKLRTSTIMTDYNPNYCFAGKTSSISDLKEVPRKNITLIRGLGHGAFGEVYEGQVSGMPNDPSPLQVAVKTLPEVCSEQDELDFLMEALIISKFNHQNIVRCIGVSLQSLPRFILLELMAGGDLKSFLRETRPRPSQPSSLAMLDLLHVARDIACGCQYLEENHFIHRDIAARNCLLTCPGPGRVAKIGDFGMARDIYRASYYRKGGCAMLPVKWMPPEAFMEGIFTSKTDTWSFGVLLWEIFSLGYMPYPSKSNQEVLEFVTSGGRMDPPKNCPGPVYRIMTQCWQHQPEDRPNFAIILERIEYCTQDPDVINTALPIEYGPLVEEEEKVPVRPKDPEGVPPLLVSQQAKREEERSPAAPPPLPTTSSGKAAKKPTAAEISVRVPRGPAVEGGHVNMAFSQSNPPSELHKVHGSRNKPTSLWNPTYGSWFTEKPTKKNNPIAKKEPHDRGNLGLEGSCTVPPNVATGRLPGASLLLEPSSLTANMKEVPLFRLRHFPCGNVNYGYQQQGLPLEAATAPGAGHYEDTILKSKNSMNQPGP
Procedure, shortened: (§1)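 Kinase panel profiling at 1 μM performed by Eurofins KinaseProfiler; percent inhibition reported as mean of two independent experiments.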

[4] = test system: Epidermal growth factor receptor (Homo sapiens), P00533 [L858R]; assay: Inhibition of recombinant human EGFR L858R mutant (696 to end residues) at 1 uM using poly(Glu, Tyr) 4:1 as substrate incubated for 40 mins in presence of [gamma-33P]-ATP by scintillation counting method relative to control; procedure, shortened: as §1
[5] = biological target: Ribosomal protein S6 kinase alpha-6 (Homo sapiens) (UniProt Q9UK32); assay: Inhibition of recombinant human full length RSK4 at 1 uM using LRRASLG as substrate incubated for 40 mins in presence of [gamma-33P]-ATP by scintillation counting method relative to control
[6] = test system: Mast/stem cell growth factor receptor Kit (Homo sapiens), P10721 [V654A]; assay: Inhibition of recombinant human c-KIT V654A mutant (544 to end residues) at 1 uM using GGMEDIYFEFMGG as substrate incubated for 40 mins in presence of [gamma-33P]-ATP by scintillation counting method relative to control
Procedure, shortened: (§2)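 Tested at a single 1 uM in an outsourced commercial kinase-profiling panel, read as percent inhibition. Each value is the mean of two independent experiments.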

[7] = biological target: Serine/threonine-protein kinase WNK3 (Homo sapiens) (UniProt Q9BYP7); assay: Inhibition of recombinant human WNK3 (1 to 434 residues) at 1 uM using myelin basic protein as substrate incubated for 40 mins in presence of [gamma-33P]-ATP by scintillation counting method relative to control
[8] = biological target: Serine/threonine-protein kinase 32B (Homo sapiens) (UniProt Q9NY57); assay: Inhibition of recombinant human full length STK32B at 1 uM using casein as substrate incubated for 40 mins in presence of [gamma-33P]-ATP by scintillation counting method relative to control
[9] = biological target: Ephrin type-A receptor 1 (Homo sapiens) (UniProt P21709); assay: Inhibition of recombinant human EPhA1 (568 to end residues) at 1 uM using KKKSPGEYVNIEFG as substrate incubated for 40 mins in presence of [gamma-33P]-ATP by scintillation counting method relative to control
Sequence of Ephrin type-A receptor 1 (Homo sapiens) (P21709 whole entry): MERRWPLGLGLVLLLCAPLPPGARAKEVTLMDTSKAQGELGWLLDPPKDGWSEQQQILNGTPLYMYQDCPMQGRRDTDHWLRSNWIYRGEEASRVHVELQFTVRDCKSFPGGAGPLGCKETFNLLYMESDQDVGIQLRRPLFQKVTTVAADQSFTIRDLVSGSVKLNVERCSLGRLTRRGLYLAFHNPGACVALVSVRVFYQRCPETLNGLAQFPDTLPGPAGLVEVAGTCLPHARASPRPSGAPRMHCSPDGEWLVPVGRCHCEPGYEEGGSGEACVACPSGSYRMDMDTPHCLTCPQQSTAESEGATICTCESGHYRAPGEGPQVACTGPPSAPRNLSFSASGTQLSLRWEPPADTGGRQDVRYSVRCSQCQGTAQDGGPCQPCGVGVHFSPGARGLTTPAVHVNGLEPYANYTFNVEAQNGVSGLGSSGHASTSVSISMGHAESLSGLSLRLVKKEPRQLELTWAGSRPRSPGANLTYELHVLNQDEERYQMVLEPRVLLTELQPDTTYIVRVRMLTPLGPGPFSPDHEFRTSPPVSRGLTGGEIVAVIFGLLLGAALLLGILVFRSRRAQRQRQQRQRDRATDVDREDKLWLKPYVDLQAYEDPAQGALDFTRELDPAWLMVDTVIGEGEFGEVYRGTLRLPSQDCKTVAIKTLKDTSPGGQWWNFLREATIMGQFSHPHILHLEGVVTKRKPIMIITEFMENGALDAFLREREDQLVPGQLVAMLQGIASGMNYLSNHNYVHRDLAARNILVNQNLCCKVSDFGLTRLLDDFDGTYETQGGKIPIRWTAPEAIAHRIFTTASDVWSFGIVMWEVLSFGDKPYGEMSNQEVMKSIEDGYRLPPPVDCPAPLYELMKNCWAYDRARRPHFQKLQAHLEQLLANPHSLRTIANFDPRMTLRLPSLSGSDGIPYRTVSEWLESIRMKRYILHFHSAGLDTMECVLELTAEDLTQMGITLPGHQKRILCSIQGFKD

[10] = test system: SiHa; assay: Antitumor activity against human SiHa cells xenografted in NOD/SCID BALB/c mouse assessed as tumor growth inhibition at 10 to 40 mg/kg, po administered for 21 days; format: functional, organism-based
[11] = biological target: Bone morphogenetic protein receptor type-1B (Homo sapiens) (UniProt O00238); assay: Inhibition of recombinant human ALK6 (148 to end residues) at 1 uM using casein as substrate incubated for 40 mins in presence of [gamma-33P]-ATP by scintillation counting method relative to control; procedure, shortened: as §1
[12] = biological target: CDK2/Cyclin A2 (Homo sapiens, UniProt P24941); assay: Inhibition of recombinant human full length CDK2/CyclinA using as histone H1 substrate incubated for 40 mins in presence of [gamma-33P]-ATP by scintillation counting method; format: protein-complex assay
[13] = biological target: Aurora kinase B (Homo sapiens) (UniProt Q96GD4); assay: Inhibition of recombinant full length human Aurora-B at 1 uM using AKRRRLSSLRA as substrate incubated for 40 mins in presence of [gamma-33P]-ATP by scintillation counting method relative to control; procedure, shortened: as §1
[14] = biological target: Mitogen-activated protein kinase 14 (Homo sapiens) (UniProt Q16539); assay: Inhibition of recombinant human full length SAPK2a at 1 uM using myelin basic protein as substrate incubated for 40 mins in presence of [gamma-33P]-ATP by scintillation counting method relative to control; procedure, shortened: as §2
[15] = test system: Macrophage colony-stimulating factor 1 receptor (Homo sapiens), P07333 [Y969C]; assay: Inhibition of recombinant human FMS Y969C mutant (538 to end residues) at 1 uM using EEEEYEEEEEEYY as substrate incubated for 40 mins in presence of [gamma-33P]-ATP by scintillation counting method relative to control
[16] = Toxicity in NOD/SCID BALB/c mouse xenografted with human SiHa cells assessed as toxic effects in brain at 40 mg/kg, po administered for 48 hrs by hematoxylin and eosin staining method; format: organism-based; details: in vivo
[17] = biological target: Tyrosine-protein kinase SYK (Homo sapiens) (UniProt P43405); assay: Inhibition of recombinant human full length SYK at 1 uM using poly(Glu, Tyr) 4:1 as substrate incubated for 40 mins in presence of [gamma-33P]-ATP by scintillation counting method relative to control
[18] = biological target: Mitogen-activated protein kinase kinase kinase 7 (Homo sapiens) (UniProt O43318); assay: Inhibition of recombinant human TAK1 (1 to 303 residues) at 1 uM using casein as substrate incubated for 40 mins in presence of [gamma-33P]-ATP by scintillation counting method relative to control
Sequence of Mitogen-activated protein kinase kinase kinase 7 (Homo sapiens) (O43318 whole entry, the tested form may be a part): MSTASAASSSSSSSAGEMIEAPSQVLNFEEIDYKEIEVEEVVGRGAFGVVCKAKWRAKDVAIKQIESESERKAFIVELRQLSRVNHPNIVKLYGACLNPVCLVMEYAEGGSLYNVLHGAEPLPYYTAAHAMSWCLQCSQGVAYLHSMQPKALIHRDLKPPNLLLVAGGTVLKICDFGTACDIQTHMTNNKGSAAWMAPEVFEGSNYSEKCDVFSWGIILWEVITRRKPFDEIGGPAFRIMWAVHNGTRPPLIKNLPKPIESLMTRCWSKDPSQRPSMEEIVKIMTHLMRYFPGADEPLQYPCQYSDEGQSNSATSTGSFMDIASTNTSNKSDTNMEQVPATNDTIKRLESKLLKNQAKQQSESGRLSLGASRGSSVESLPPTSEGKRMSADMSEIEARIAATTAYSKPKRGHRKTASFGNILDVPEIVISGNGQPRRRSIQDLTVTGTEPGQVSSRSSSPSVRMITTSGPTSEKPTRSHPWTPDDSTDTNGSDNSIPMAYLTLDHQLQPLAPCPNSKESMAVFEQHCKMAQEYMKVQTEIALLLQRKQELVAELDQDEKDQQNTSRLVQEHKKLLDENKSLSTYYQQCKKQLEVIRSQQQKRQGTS

[19] = Toxicity in NOD/SCID BALB/c mouse xenografted with human SiHa cells assessed as effect on blood parameter by measuring neutrophils content at 40 mg/kg, po administered once two days for 4 times by hematology analyzer; format: organism-based; details: in vivo
[20] = biological target: Tyrosine-protein kinase Lyn (Homo sapiens) (UniProt P07948); assay: Inhibition of recombinant human full length LYN at 1 uM using poly(Glu, Tyr) 4:1 as substrate incubated for 40 mins in presence of [gamma-33P]-ATP by scintillation counting method relative to control
[21] = biological target: Tyrosine-protein kinase Srms (Homo sapiens) (UniProt Q9H3Y6); assay: Inhibition of recombinant human SRMS at 1 uM incubated for 40 mins in presence of [gamma-33P]-ATP by scintillation counting method relative to control
[22] = biological target: Vascular endothelial growth factor receptor 2 (Homo sapiens, UniProt P35968); assay: Inhibition of recombinant human KDR (790 to end residues) at 1 uM using myelin basic protein as substrate incubated for 40 mins in presence of [gamma-33P]-ATP by scintillation counting method relative to control
Sequence of Vascular endothelial growth factor receptor 2 (P35968 whole entry): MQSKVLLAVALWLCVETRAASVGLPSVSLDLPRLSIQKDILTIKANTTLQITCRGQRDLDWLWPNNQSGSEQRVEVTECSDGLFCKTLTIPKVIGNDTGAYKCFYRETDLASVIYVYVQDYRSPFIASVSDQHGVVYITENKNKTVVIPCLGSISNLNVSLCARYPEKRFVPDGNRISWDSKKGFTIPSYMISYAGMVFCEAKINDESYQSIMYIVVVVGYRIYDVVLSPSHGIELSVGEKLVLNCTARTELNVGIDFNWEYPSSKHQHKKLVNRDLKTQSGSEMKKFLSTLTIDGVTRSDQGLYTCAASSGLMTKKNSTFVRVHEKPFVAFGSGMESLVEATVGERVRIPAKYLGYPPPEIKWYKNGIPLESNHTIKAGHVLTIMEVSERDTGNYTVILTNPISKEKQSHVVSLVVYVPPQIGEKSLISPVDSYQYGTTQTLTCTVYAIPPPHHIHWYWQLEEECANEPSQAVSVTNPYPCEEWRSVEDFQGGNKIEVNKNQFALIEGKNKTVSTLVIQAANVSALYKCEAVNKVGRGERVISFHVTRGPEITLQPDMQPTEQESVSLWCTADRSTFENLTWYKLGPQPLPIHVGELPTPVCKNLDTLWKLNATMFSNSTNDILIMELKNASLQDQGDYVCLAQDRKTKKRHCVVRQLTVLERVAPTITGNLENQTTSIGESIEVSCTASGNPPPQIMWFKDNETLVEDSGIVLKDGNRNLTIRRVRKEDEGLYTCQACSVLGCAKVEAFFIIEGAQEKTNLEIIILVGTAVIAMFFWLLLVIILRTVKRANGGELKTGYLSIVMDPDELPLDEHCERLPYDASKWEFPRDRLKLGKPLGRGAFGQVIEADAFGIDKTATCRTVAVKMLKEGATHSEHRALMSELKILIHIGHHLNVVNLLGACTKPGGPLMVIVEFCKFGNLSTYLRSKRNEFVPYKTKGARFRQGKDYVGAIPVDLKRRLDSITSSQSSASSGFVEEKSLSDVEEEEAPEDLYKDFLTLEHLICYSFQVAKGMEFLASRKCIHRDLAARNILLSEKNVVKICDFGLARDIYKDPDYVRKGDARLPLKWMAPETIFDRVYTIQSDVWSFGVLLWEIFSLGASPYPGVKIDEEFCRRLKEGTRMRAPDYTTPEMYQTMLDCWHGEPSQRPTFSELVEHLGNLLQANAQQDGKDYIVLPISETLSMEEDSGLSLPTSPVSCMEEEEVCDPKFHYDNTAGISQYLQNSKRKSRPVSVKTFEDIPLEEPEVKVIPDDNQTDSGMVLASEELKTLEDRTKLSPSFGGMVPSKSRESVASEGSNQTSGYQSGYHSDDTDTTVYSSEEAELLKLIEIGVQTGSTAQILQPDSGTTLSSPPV

[23] = biological target: SRSF protein kinase 3 (Homo sapiens) (UniProt Q9UPE1); assay: Inhibition of recombinant human full length MSSK1 at 1 uM using ERMRPRKRQGSVRRRV as substrate incubated for 40 mins in presence of [gamma-33P]-ATP by scintillation counting method relative to control
Sequence of SRSF protein kinase 3 (Homo sapiens) (Q9UPE1 whole entry): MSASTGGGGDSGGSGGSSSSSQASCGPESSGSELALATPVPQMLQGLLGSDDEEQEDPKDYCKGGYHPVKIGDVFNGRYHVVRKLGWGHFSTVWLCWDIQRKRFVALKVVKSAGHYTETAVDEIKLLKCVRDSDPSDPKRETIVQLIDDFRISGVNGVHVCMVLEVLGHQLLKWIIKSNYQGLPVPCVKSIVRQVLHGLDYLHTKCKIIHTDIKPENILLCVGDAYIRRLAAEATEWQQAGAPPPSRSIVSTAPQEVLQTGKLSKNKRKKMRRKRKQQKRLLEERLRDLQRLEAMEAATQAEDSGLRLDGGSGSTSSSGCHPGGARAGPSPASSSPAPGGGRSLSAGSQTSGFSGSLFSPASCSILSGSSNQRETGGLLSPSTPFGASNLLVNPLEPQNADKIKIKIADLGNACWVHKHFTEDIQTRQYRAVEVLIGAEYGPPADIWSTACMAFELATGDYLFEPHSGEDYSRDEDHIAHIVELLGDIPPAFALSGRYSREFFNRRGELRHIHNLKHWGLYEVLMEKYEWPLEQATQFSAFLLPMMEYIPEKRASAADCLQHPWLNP

In the case of `COc1cc2nccc(Oc3ccc(NC(=O)C4(C(=O)Nc5ccc(F)cc5)CC4)cc3)c2cc1OC` [CABOZANTINIB], the inhibition [1] is reported as “Active” and the inhibition [2] is reported as “Active”.

For `Cc1ccc(NC(=O)C2(C(=O)Nc3ccc(Nc4ncc(F)c(-c5cc(F)c6nc(C)n(C(C)C)c6c5)n4)cc3)CC2)cc1`, the inhibition [3] was 18%, the inhibition [4] was 35% and the inhibition [5] was 22%. For the same compound, the inhibition [6] was 45%, the inhibition [7] was 17% and the inhibition [8] was 2%. The inhibition [9] was 73%, the TGI [10] was “Active” and the inhibition [11] was 12%. For the same compound, the IC50 [12] was 230 nM, the inhibition [13] was 64% and the inhibition [14] was 0%. For the same compound, the inhibition [15] was 73%, the Activity [16] was “Non-Toxic” and the inhibition [17] was 49%. The inhibition [18] was 7%, the Activity [19] was “Non-Toxic” and the inhibition [20] was 58%. The inhibition [21] was 4%, the inhibition [22] was 95% and the inhibition [23] was 2%.
